Shown are actives, neighbours in structure and some others; about 2.8% of the full set was active somewhere.
TNAP inh no acc = inhibitors of human TNAP without phosphate acceptor; P05186; purified TNAP, CDP-star luminescence, 30 min; inhibition, % at 20 µM; hit rate 0.26% among 200,000;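 active = tissue-nonspecific alkaline phosphatase inhibition above about 50% at 20 µM in the single-dose screen, limit read from the data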;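 note: 0% = DMSO negative control and 100% = EDTA positive control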
Target sequence (P05186 whole entry, looked up): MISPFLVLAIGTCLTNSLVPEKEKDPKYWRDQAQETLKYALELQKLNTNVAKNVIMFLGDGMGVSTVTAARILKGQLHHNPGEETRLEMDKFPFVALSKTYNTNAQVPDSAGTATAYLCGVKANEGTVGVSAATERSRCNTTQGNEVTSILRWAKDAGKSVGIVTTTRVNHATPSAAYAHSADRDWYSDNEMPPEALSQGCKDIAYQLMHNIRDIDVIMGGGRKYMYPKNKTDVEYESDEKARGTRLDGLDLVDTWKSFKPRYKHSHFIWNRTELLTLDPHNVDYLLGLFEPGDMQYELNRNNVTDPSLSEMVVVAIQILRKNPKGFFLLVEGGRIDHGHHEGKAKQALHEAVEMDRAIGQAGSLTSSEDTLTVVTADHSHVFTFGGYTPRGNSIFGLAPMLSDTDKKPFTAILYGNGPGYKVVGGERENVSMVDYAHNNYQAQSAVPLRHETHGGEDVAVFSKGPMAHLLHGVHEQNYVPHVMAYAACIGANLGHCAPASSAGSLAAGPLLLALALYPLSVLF
RAM inhibit = blocks the yeast RAM network. hit rate 1.8% among 190,000. inhibition, % at 50 µM. AID 868. S. cerevisiae dse1pr::URA3 reporter, 5-FOA growth OD615, 2 d; analog-sensitive cbk1-as2 kinase mutant strain;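 active = inhibition above a set limit, 3 SD over mean compound inhibition, cut at about 8.4% in these data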;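 note: 0% = DMSO-only wells with no growth and 100% = 10 µM 1-NA-PP1 full growth; inhibition rescues growth on 5-FOA so higher OD means more RAM inhibition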
TNAP inh hiacc = inhibitors of human TNAP at high phosphate acceptor concentration. P05186. purified TNAP, CDP-star luminescence, 1 M DEA. inhibition, % at 20 µM. hit rate 0.03% among 200,000. AID 1135;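 active = over 50% inhibition of tissue-nonspecific alkaline phosphatase at 20 µM in the single-dose screen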;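 note: plate controls were DMSO wells for no effect and EDTA-quenched wells as full inhibition for full effect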
Yeast growth inh = chemicals that inhibit yeast BB579 growth in restrictive medium (lifespan-shortening candidates) | S. cerevisiae BB579 growth, OD615, 48 h | inhibition, % at 10 µM | hit rate 0.51% among 140,000;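 active = inhibition above a set limit, 3 SD over the mean compound inhibition, cut at about 44% in these data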
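Material: Saccharomyces cerevisiae DeaD strain BB579, replicative lifespan model yeast; buffer or medium: CSMM-D restrictive synthetic medium containing dextrose (glucose); compound: 10 µM single dose, DMSO 0.25%; timing: 48 h compound exposure at 30 °C after 4 h preincubation; signal: turbidity as optical density at 615 nm; benchmarks: positive control amphotericin B 10 µg/mL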
TNAP act hiacc = increases human TNAP activity under high phosphate acceptor concentration | P05186 | purified TNAP, CDP-star luminescence, 1 M DEA, 30 min; hits give high values; 0 = EDTA background, 1 = DMSO-only activity | activation factor at 20 µM | 200,000 tested, under 10 active | AID 1136;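 active = activation factor at least 2 at 20 µM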
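Dosing: 20 µM single point. System: human TNAP. Amount: TNAP 1/800 final. Incubation: 30 min, room temperature. Read-out: TNAP activation factor scaled between EDTA and DMSO control wells. Signal: luminescence from CDP-star hydrolysis. Medium: 1 M DEA, pH 9.8, Mg2+, Zn2+. Control set: EDTA negative control, DMSO positive control.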
Yeast life ext = yeast lifespan extension | AID 775 | hit rate 0.68% among 130,000 | S. cerevisiae growth with nicotinamide, OD615; deaD strain in restrictive glucose medium | inhibition of the nicotinamide effect, % at 10 µM;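 active = inhibition above a set limit, placed 3 SD over the median of all compounds, cut at about 26% in these data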;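 note: 0% = nicotinamide-treated wells and 100% = cells grown without nicotinamide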
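Measured by: optical density (absorbance) at 615 nm; System: modified budding yeast, DeaD strain; Medium: restrictive CSMM-D dextrose medium; Timing: 4 h preincubation then 48 h treatment at 30 °C.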
The depositor's hits bear a star; x = no result given.

SMILES	TNAP inh no acc	RAM inhibit	TNAP inh hiacc	Yeast growth inh	TNAP act hiacc	Yeast life ext
CC1(C)CC(=O)c2c(-c3cccs3)n[nH]c2C1	87.6*	0.3	7.5	8.2	0.9	-6.6
Cc1nnc(NC(=O)CSc2n[nH]c(-c3ccccc3)n2)s1	58.8*	-0.1	-4.5	x	1	x
CCOC(=O)Cn1nc(C)cc1NC(=O)c1cccnc1	-6.9	-0.1	-5.7	x	1.1	x
CC1(C)CC(=O)C(C(=O)/C=C/NCCc2ccccc2)C(=O)C1	-4.3	0.0	-5.5	-14.3	1.1	-0.3
Cc1ccc(-c2csc(C3=C(O)CN(NC(=O)c4ccc([N+](=O)[O-])cc4)C3=N)n2)cc1	-8.4	8.6*	0.0	x	1	x
O=C(NCC1CCCO1)C1c2ccccc2C(=O)N1C1CCCCCC1 (stereo unspecified)	-7.9	1.0	2.3	-44.9	1	16.3
COCCSc1ccccc1C(=O)Nc1ccccc1C#N	-12.1	1.1	-5.4	x	1.1	x
COC(=O)c1ccc(N2CCCCC2)c(NS(=O)(=O)c2ccc(C)cc2)c1	0.3	10.6*	-0.8	-70.2	1	6.9
CCOC(=O)c1c(NC(=S)Nc2ccccc2)sc(C)c1C	-3.2	9.6*	2.8	-9.4	1	x
O=C(NC1CCCCC1)c1ccc(S(=O)(=O)c2ccccc2)cc1	-4.3	4.3	-6.5	x	1.1	x
CCCCN1C(=S)SC(C)(C)C1/[N+]([O-])=C/c1cccnc1 (stereo unspecified)	-4.5	-0.4	2.3	-23.9	1	-11.9
O=C(O)c1ccc(NC(=S)Nc2ccccc2)cc1	2.4	4.0	-3.1	17.1	1	37.2*
CSC[C@@H]1NC(=S)N(c2ccc(C)cc2)C1=O	-5.3	1.3	2.4	8.6	1	30.9*
CC/C(=N/Nc1ccccc1)c1cnnc(-c2ccccc2)n1	9.4	4.9	6.6	-39.0	0.9	x
CON/C=C(\C=Nc1ccc(Cl)cc1)c1ncc(C(F)(F)F)cc1Cl	-2.9	11.2*	0.6	-69.7	1	7.1
COCCCn1c(SCCc2ccccc2)nc2cc(OC)c(OC)cc2c1=N	-19.3	-1.0	-1.6	x	1	x
CS(=O)(=O)NN1C(=O)c2ccccc2NC1c1c[nH]c2ccccc12 (stereo unspecified)	-8.9	0.1	-2.9	-36.4	1	-3.9
O=C1CCCC/C1=N\Nc1ccc(OCc2ccccc2)cc1	2.3	1.0	4.7	92.0*	1	3.7
Cc1cc(=O)[nH]c(SCC(=O)Nc2nc(-c3ccccc3)cs2)n1	-0.1	-0.6	0.4	-11.8	1	-1.8
C#CCn1cc(/C=N/Nc2nc3ccccc3[nH]2)c2ccccc21	-53.5	0.9	0.7	-22.4	1	-0.6
Cc1nn(C(C)(C)C)c(OC(=O)c2cccs2)c1Sc1ccccc1	-13.9	10.9*	-7.7	-72.3	1.1	14.7
Cc1cc(C)c(S(=O)(=O)Nc2ccc3[nH]c(=O)[nH]c3c2)c(C)c1	-15.5	0.6	-7.1	x	1.1	x
Fc1cccc(Cl)c1CSc1nnc(COc2cccc3cccnc23)o1	-22.6	6.1	-5.8	-19.2	1.1	4.8
O=C(O)c1cccc(CSc2nnc(-c3ccco3)o2)c1	-9.7	1.9	1.3	-32.3	1	5.6
O=Cc1ccc(O)c(O)c1	3.4	-0.1	-2.0	-60.8	1	7.3
SMILES	TNAP inh no acc	RAM inhibit	TNAP inh hiacc	Yeast growth inh	TNAP act hiacc	Yeast life ext
COc1cc(C(=O)NNC(=O)c2ccc(NC(=O)C(C)(C)C)cc2)cc(OC)c1OC	-11.5	1.5	-1.8	x	1	x
COc1ccc(-c2[nH]ncc2CN2CCC(N3CCSCC3)CC2)c(F)c1	75.2*	1.7	-5.7	x	1.1	x
Cc1cc([N+](=O)[O-])ccc1-c1ccc(C2Nc3ccccc3C(=O)N2O)o1 (stereo unspecified)	16.4	0.5	6.1	50.2*	0.9	-13.8
CC(CO)Nc1nc(SCc2ccccc2)nc2sc3c(c12)CCC3 (stereo unspecified)	-6.2	0.8	0.8	-32.3	1	-29.7
CCOC(=O)c1c(NS(=O)(=O)c2ccc(Br)cc2)sc2c1CCC2	x	9.8*	x	-55.8	x	x
O=C(/C=C/c1ccccc1)NC(NC(=S)Nc1cccc(Cl)c1)C(Cl)(Cl)Cl (stereo unspecified)	-2.6	8.9*	-1.8	-26.0	1	0.0
CC1(C)C(C=C(Cl)Cl)C1C(=O)N1CCN(Cc2ccccc2)CC1 (stereo unspecified)	-13.0	3.2	-8.3	x	1.1	x
O=C(CSc1ncn[nH]1)Nc1nc(-c2ccccc2)cs1	84.5*	2.3	-7.9	-29.2	1.1	-10.9
O=C(Oc1ccc(=O)n(-c2ccccc2)n1)c1ccc(Cl)cc1	-2.2	-1.7	0.9	-34.4	1	50.6*
CCN(CC(O)Cn1c2ccccc2c2ccccc21)S(=O)(=O)c1ccc(F)cc1 (stereo unspecified)	-5.8	10.7*	-0.4	-43.3	1	-9.2
CCc1cc2ccc(C)cc2nc1SCC(=O)Nc1c[nH]c(=O)[nH]c1=O	-5.5	3.9	-1.6	x	1	x
FCCCOc1ccc(-c2nccc(-c3ccc(Cl)cc3)n2)cc1	5.1	8.8*	3.6	-46.5	1	-3.1
CCOC(=O)C(CC)(CC)/C(C)=N/NC(=O)CC#N	-15.7	1.0	-0.2	-5.2	1	2.6
CN(C)CCNC(=O)CNC(=S)N(Cc1ccccc1)Cc1ccccc1F	-56.5	-0.9	0.0	x	1	x
COC(=O)c1cc(-c2ccccc2)n[nH]1	92.1*	0.3	2.1	-23.6	1	-23.4
CCOC(=O)c1c(NC(=O)CSc2nc3ccccc3s2)sc(C)c1C	-6.0	11.4*	-4.6	-45.4	1	2.5
CN(C)c1ccc(S(=O)(=O)c2ccc(Cl)cc2)cc1	-6.6	3.0	-1.8	-11.8	1	70.9*
O=C(Oc1ccc(=O)n(-c2ccccc2)n1)c1ccc(F)cc1	-8.9	-1.0	-7.3	x	1.1	x
COc1ccccc1NC(=O)CSc1nnc(-c2ccoc2C)n1CC1CCCO1 (stereo unspecified)	-0.3	-0.5	-4.5	4.8	1	-6.9
COc1ccc(C(=O)Nc2nc(C)cc(C)n2)cc1	-4.6	3.7	3.6	x	1	x
c1cc(Nc2ncnc3sc4c(c23)CCC4)ccn1	-7.5	1.6	-2.4	x	1	x
COc1ccccc1C(=O)N1CCN(Cc2cn[nH]c2-c2ccc(F)cc2F)CC1	85.6*	1.1	4.3	x	1	x
